# According to ChEMBL document CHEMBL1138360, “Hypoxia-selective 3-alkyl 1,2,4-benzotriazine 1,4-dioxides: the influence of hydrogen bond donors on extravascular transport and antitumor activity” (J Med Chem, 2007):
# What was measured:
# [1] = test system: HT-29; experiment: Drug penetration in anoxic HT29 cells assessed as penetration half distance; assay type: ADME, cell-based; settings: human
# [2] = test system: HT-29; experiment: Cytotoxicity against HT29 cells under hypoxic condition after 4 hrs; assay type: functional, cell-based; settings: Homo sapiens, HT-29, 4 h
# Method in brief: (§1)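 HT29 or SiHa cells exposed to drug for 4 h in 96-well plates under anoxia (H2/Pd anaerobic chamber). IC50 determined.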
# [3] = test system: SiHa; experiment: Ratio of IC50 for SiHa cells in aerobic condition to IC50 for SiHa cells in hypoxic condition after 4 hrs; assay type: functional, Homo sapiens
# Method in brief: (§2)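 Aerobic and anoxic (H2/Pd chamber) IC50s measured in the same experiment after 4 h exposure, HT29 or SiHa cells. Ratio computed as aerobic IC50/anoxic IC50.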
# [4] = test system: HT-29; experiment: Cell viability in anoxic HT29 cells assessed as drug level providing 10% surviving fraction by clonogenic assay; assay type: cell-based; settings: human
# [5] = test system: SiHa; experiment: Cytotoxicity against SiHa cells under hypoxic condition after 4 hrs; assay type: functional, cell-based; settings: Homo sapiens; method in brief: as §1
# [6] = test system: HT-29; experiment: Ratio of IC50 for HT29 cells in aerobic condition to IC50 for HT29 cells in hypoxic condition after 4 hrs; assay type: functional, Homo sapiens; method in brief: as §2
# [7] = test system: HT-29; experiment: Diffusion coefficient, D in aerobic HT29 multicellular layers; assay type: ADME, cell-based; settings: human
# Method in brief: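 Drug flux measured through HT29 multicellular layers on Teflon support membranes under 95% O2 at 37 °C, 50 µM initial donor concentration. Donor and receiver levels fitted with a diffusion model. Layer thickness estimated from flux of internal standard urea.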
# [8] = Solubility in culture medium in presence of 5% fetal calf serum; assay type: physicochemical; settings: culture medium with 5% fetal calf serum
# Method in brief: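 Solubility determined at 22 °C in culture medium containing 5% fetal calf serum.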
Compound,Penetration half distance [1] [µm],IC50 [2] [µM],Ratio IC50 [3],Activity [4] [µM·h],IC50 [5] [µM],Ratio IC50 [6],D [7],solubility [8] [mM]
CCc1n[n+]([O-])c2cc(OCCN(C)C)ccc2[n+]1[O-],34,0.7,128,1.8,0.5,105,,
CCc1n[n+]([O-])c2ccc(OCCO)cc2[n+]1[O-],34,14.4,203,97.3,7.9,54,,
CCc1n[n+]([O-])c2ccc(OCCCO)cc2[n+]1[O-],34,17,105,108.9,8.6,54,,
CCc1n[n+]([O-])c2cc(OCCOC)ccc2[n+]1[O-],34,4.7,116,40.7,1.8,69,,
Cc1n[n+]([O-])c2ccccc2[n+]1[O-],34,4.1,57,25.3,3,67,19.15 10^-7cm2/sec,
[O-][n+]1nc(CCO)[n+]([O-])c2ccccc21,34,3.7,526,18.1,1.7,153,4.41 10^-7cm2/sec,
COCCCc1n[n+]([O-])c2ccccc2[n+]1[O-],34,6.9,272,26.7,2.4,86,21.3 10^-7cm2/sec,
[O-][n+]1nc(-c2ccccc2)[n+]([O-])c2ccccc21,34,4.4,1,,2.2,2,,
[O-][n+]1nc(CCN2CCOCC2)[n+]([O-])c2ccccc21,34,3.8,225,10,2.2,107,,
[O-][n+]1nc(CCCN2CCOCC2)[n+]([O-])c2ccccc21,34,2.2,132,3.2,1,91,7.47 10^-7cm2/sec,
CN(C)CCCc1n[n+]([O-])c2ccccc2[n+]1[O-],34,0.39,58,2.1,0.2,71,,
CCc1n[n+]([O-])c2ccc(C)cc2[n+]1[O-],34,11.4,214,52.4,3.6,63,,
COCCc1n[n+]([O-])c2ccc(C)cc2[n+]1[O-],34,6.6,150,57.9,1.9,63,17.34 10^-7cm2/sec,
[O-][n+]1nc(CCCN2CCCCC2)[n+]([O-])c2ccccc21,34,1,55,1.5,0.6,36,6.5 10^-7cm2/sec,
Cc1ccc2c(c1)[n+]([O-])c(CCO)n[n+]2[O-],34,4.3,208,22.2,1.2,82,,
CCc1n[n+]([O-])c2ccc(OCCOC)cc2[n+]1[O-],34,17.9,70,213.2,14.2,120,,
[O-][n+]1nc(CCCO)[n+]([O-])c2ccccc21,34,3.7,85,30.2,3.1,110,4.94 10^-7cm2/sec,
COc1n[n+]([O-])c2ccccc2[n+]1[O-],34,3.1,4,,1.1,1,,
CCc1n[n+]([O-])c2cc(OCCCO)ccc2[n+]1[O-],34,6.9,161,31.6,2.7,146,,
CCc1n[n+]([O-])c2ccc(OC)cc2[n+]1[O-].Cl,,,,,,,,3
Cl.[O-][n+]1nc(CCCN2CCOCC2)[n+]([O-])c2ccccc21,,,,,,,,> 46
Cc1ccc2c(c1)[n+]([O-])c(CCO)n[n+]2[O-].Cl,,,,,,,,7
CCc1n[n+]([O-])c2cc(OCCN(C)C)ccc2[n+]1[O-].Cl,,,,,,,,> 51

Compound,Penetration half distance [1] [µm],IC50 [2] [µM],Ratio IC50 [3],Activity [4] [µM·h],IC50 [5] [µM],Ratio IC50 [6],D [7],solubility [8] [mM]
CCc1n[n+]([O-])c2ccc(OCCCO)cc2[n+]1[O-].Cl,,,,,,,,10
CCc1n[n+]([O-])c2ccc(OCCN(C)C)cc2[n+]1[O-].Cl,,,,,,,,> 49
CCc1n[n+]([O-])c2ccccc2[n+]1[O-].Cl,,,,,,,,15
COCCc1n[n+]([O-])c2ccccc2[n+]1[O-].Cl,,,,,,,,> 21
CCc1n[n+]([O-])c2ccc(OCCN3CCCCC3)cc2[n+]1[O-].Cl,,,,,,,,> 48
CCc1n[n+]([O-])c2cc(OCCOC)ccc2[n+]1[O-].Cl,,,,,,,,2
Cl.[O-][n+]1nc(CCCO)[n+]([O-])c2ccccc21,,,,,,,,50
CCc1n[n+]([O-])c2cc(OCCCO)ccc2[n+]1[O-].Cl,,,,,,,,17
CCc1n[n+]([O-])c2cc(OCCCN3CCOCC3)ccc2[n+]1[O-].Cl,,,,,,,,> 48
Cl.[O-][n+]1nc(-c2ccccc2)[n+]([O-])c2ccccc21,,,,,,,,0.3
COc1n[n+]([O-])c2ccccc2[n+]1[O-].Cl,,,,,,,,23
Cl.[O-][n+]1nc(CCN2CCOCC2)[n+]([O-])c2ccccc21,,,,,,,,42
CCc1n[n+]([O-])c2ccc(OCCO)cc2[n+]1[O-].Cl,,,,,,,,21
CCc1n[n+]([O-])c2ccc(OCCOC)cc2[n+]1[O-].Cl,,,,,,,,3
CCc1n[n+]([O-])c2ccc(OCCCN3CCOCC3)cc2[n+]1[O-].Cl,,,,,,,,> 47
COCCc1n[n+]([O-])c2ccc(C)cc2[n+]1[O-].Cl,,,,,,,,3
COCCCc1n[n+]([O-])c2ccccc2[n+]1[O-].Cl,,,,,,,,21
Cc1n[n+]([O-])c2ccccc2[n+]1[O-].Cl,,,,,,,,28
Cl.[O-][n+]1nc(CCO)[n+]([O-])c2ccccc21,,,,,,,,34
CN(C)CCCc1n[n+]([O-])c2ccccc2[n+]1[O-].Cl,,,,,,,,51
CCc1n[n+]([O-])c2ccc(C)cc2[n+]1[O-].Cl,,,,,,,,4
Cl.[O-][n+]1nc(CCCN2CCCCC2)[n+]([O-])c2ccccc21,,,,,,,,43
